Experimental data reported in paper PMC2752341 (Bioorganic & medicinal chemistry, 2008).

Legend:
human topoisomerase I = target: T1, human topoisomerase I (Homo sapiens, UniProt P11387); assay: Topoisomerase I-mediated DNA cleavage assay; format: biochemical; conditions: for TOP1-targeting activity (in words): summary of Table 1
T1 sequence (P11387 1-765): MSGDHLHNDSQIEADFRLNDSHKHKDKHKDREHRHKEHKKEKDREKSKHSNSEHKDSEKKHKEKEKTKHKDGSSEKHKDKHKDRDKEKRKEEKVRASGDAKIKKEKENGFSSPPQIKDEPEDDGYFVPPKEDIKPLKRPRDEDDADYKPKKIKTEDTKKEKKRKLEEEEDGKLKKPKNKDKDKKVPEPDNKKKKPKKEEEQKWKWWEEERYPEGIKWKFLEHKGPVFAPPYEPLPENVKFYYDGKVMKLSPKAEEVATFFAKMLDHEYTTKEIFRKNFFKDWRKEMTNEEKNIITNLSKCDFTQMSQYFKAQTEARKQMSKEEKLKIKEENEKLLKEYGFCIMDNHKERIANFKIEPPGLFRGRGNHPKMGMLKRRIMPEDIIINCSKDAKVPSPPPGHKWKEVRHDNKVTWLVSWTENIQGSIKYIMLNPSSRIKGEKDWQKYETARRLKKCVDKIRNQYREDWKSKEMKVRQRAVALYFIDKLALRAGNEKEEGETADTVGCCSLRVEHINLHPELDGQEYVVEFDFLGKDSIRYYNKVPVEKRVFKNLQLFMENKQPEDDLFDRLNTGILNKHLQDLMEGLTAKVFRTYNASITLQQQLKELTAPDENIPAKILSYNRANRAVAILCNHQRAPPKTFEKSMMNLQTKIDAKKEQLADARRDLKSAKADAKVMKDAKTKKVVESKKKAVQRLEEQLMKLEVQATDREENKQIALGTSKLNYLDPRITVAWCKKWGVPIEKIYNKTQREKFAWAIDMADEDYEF

[1] = test system: MDA-MB-435 human tumor xenografts; assay: Human tumor xenograft antitumor bioassay; format: in vivo, athymic nude mice; conditions: for Average tumor volume: MDA-MB-435 xenograft in athymic nude mice; for Antitumor activity in vivo (in words): MDA-MB-435 xenograft, at maximally tolerated doses, I.P.
Summary of the method: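 Female NCR/NU NU mice, about 9 weeks old, were inoculated sc in the right flank with 1.5 × 10^6 MDA-MB-435 cells (RPMI 1640/10% FBS culture) and grouped by matched tumor volume at 19–20 days. Test compound was given qd × 5/week at per-compound doses, some adjusted during the study; vehicle was 0.1% citrate in H2O. Caliper tumor volume ((l*w2)/2) was taken every other day, with daily weights.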

KBV-1 cells = assay: MTT cytotoxicity assay in KBV-1; format: cell-based; conditions: for Substrate for MDR1 efflux transporter (conclusion in words): from relative cytotoxicity KBV-1 vs KB3-1
KBH5.0 cells = assay: MTT cytotoxicity assay in KBH5.0; format: cell-based; conditions: from relative cytotoxicity KBH5.0 vs KB3-1
RPMI8402 cells = assay: MTT cytotoxicity assay in RPMI8402; format: cell-based, human

Row | SMILES | TOP1-mediated cleavage (REC, relative effective concentration) (human topoisomerase I; concentration relative to topotecan (=1) producing 10% cleavage of plasmid DNA) | Average tumor volume ([1]; Day 7, I.P.) [mm^3] | Average tumor volume ([1]; Day 14, I.P.) [mm^3] | Average tumor volume ([1]; Day 21, I.P.) [mm^3] | Average tumor volume ([1]; Day 28, I.P.) [mm^3] | Average tumor volume ([1]; Day 35, I.P.) [mm^3] | Average tumor volume ([1]; Day 42, I.P.) [mm^3] | Average tumor volume ([1]; Day 49, I.P.) [mm^3] | Antitumor activity in vivo (in words) [1] | TOP1-targeting activity (in words) (human topoisomerase I) | Substrate for MDR1 efflux transporter (conclusion in words) (KBV-1 cells) | Substrate for BCRP efflux transporter (conclusion in words) (KBH5.0 cells) | fold less cytotoxic than 13 (RPMI8402 cells) | fold difference in IC50 values between KB3-1 cells and KBV-1 cells (KBV-1 cells; KBV-1 vs KB3-1) [fold]
1 | CC[C@@]1(O)C(=O)OCc2c1cc1n(c2=O)Cc2cc3ccccc3nc2-1 [CPT, camptothecin, reference compound] | 0.2 |  |  |  |  |  |  |  |  |  |  |  |  | 
2 | COc1cc2c(=O)n(CCN(C)C)c3c4cc5c(cc4ncc3c2cc1OC)OCO5 [Compound 1, 5H-8,9-dimethoxy-5-(2-N,N-dimethylaminoethyl)-2,3-methylenedioxydibenzo[c,h][1,6]-naphthyridin-6-one] |  | 120 | 123 | 145 | 158 | 175 | 189 | 242 |  |  |  |  |  | 
3 | CCN(CCn1c(=O)c2cc(OC)c(OC)cc2c2cnc3cc4c(cc3c21)OCO4)CC(F)(F)F [Compound 8, 2,3-Methylenedioxy-8,9-dimethoxy-5-[N-ethyl-N-(2,2,2-trifluoroethyl)aminoethyl]dibenzo[c,h][1,6]naphthyridin-6-one] |  | 127 | 176 | 268 | 310 | 435 | 543 | 718 | less efficacious than the N-ethyl-N-cyanomethyl analog 11 or the N-ethyl-N-propargyl derivative 14 |  |  |  |  | 
4 | COc1cc2c(=O)n(CCN(C)CC#N)c3c4cc5c(cc4ncc3c2cc1OC)OCO5 [Compound 10, 2,3-Methylenedioxy-8,9-dimethoxy-5-[N-cyanomethyl-N-methylaminoethyl]dibenzo[c,h][1,6]naphthyridin-6-one] |  | 149 | 222 | 370 | 392 | 528 | 669 | 919 | less active than the N-methyl-N-propargyl 13 or N-methyl-N-acetamide 16 |  |  |  |  | 
5 | CCN(CC#N)CCn1c(=O)c2cc(OC)c(OC)cc2c2cnc3cc4c(cc3c21)OCO4 [Compound 11, 2,3-Methylenedioxy-8,9-dimethoxy-5-[N-cyanomethyl-N-ethylaminoethyl]dibenzo[c,h][1,6]naphthyridin-6-one] |  | 100 | 156 | 178 | 202 | 293 | 361 | 435 | less potent and effective than ARC-111 |  |  |  |  | 
6 | COc1cc2c(=O)n(CCN(CC#N)C(C)C)c3c4cc5c(cc4ncc3c2cc1OC)OCO5 [Compound 12, 2,3-Methylenedioxy-8,9-dimethoxy-5-[N-cyanomethyl-N-isopropyl-aminoethyl]dibenzo[c,h][1,6]naphthyridin-6-one] |  | 142 | 175 | 213 | 220 | 250 | 286 | 314 | less potent and less efficacious than ARC-111 |  |  |  |  | 
7 | C#CCN(C)CCn1c(=O)c2cc(OC)c(OC)cc2c2cnc3cc4c(cc3c21)OCO4 [Compound 13, 2,3-Methylenedioxy-8,9-dimethoxy-5-[N-methyl-N-(prop-2-ynyl)aminoethyl]dibenzo[c,h][1,6]naphthyridin-6-one] |  | 144 | 167 | 218 | 284 | 317 | 358 | 433 |  | retained potent TOP1-targeting activity | does not appear to be a substrate for either MDR1 or BCRP | does not appear to be a substrate for either MDR1 or BCRP |  | 
8 | C#CCN(CC)CCn1c(=O)c2cc(OC)c(OC)cc2c2cnc3cc4c(cc3c21)OCO4 [Compound 14, 2,3-Methylenedioxy-8,9-dimethoxy-5-[N-ethyl-N-(prop-2-ynyl)aminoethyl]dibenzo[c,h][1,6]naphthyridin-6-one] |  | 115 | 106 | 170 | 204 | 331 | 349 | 488 | less potent and effective than ARC-111 | much less active as TOP1-targeting agents |  |  | 2-6 fold | 
9 | C#CCN(CCn1c(=O)c2cc(OC)c(OC)cc2c2cnc3cc4c(cc3c21)OCO4)C(C)C [Compound 15, 2,3-Methylenedioxy-8,9-dimethoxy-5-[N-isopropyl-N-(prop-2-ynyl)aminoethyl]dibenzo-[c,h][1,6]naphthyridin-6-one] |  | 99 | 112 | 165 | 170 | 234 | 310 | 357 | less potent and less efficacious than ARC-111 | much less active as TOP1-targeting agents |  |  | 2-6 fold | 
10 | COc1cc2c(=O)n(CCN(C)CC(N)=O)c3c4cc5c(cc4ncc3c2cc1OC)OCO5 [Compound 16, 2,3-Methylenedioxy-8,9-dimethoxy-5-[N-(2-amino-2-oxoethyl)-N-methylaminoethyl]dibenzo[c,h][1,6]naphthyridin-6-ones] |  | 147 | 178 | 230 | 319 | 344 | 434 | 527 |  | retained potent TOP1-targeting activity | substrates for MDR1 | appears to be a substrate for BCRP |  | 7
